Data on two molecules can be found in ChEMBL document CHEMBL1129630, “Synthesis and structure-activity relationships of retinoid X receptor selective diaryl sulfide analogs of retinoic acid” (J Med Chem, 1996).

Assay [1] has as its target T1, Retinoic acid receptor alpha (Mus musculus, UniProt P11416).
T1 sequence (P11416 whole entry): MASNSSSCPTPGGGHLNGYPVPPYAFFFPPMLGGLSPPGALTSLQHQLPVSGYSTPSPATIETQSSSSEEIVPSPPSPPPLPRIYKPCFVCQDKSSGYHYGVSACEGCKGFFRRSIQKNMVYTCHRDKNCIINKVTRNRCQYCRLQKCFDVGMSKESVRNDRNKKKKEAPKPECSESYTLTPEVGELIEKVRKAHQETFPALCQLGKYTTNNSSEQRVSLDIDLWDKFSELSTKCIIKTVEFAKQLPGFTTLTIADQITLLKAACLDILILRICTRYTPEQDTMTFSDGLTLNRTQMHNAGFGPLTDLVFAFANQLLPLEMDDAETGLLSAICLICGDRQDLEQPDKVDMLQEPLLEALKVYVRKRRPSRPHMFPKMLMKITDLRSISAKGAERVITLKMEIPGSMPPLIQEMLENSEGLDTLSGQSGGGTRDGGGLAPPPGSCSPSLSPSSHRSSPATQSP
The assay is described as follows: Dissociation constant for binding to Retinoic acid receptor alpha;NA=not active. An outline of the steps: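 Competitive binding assays against each receptor subtype, with Kd values taken from competition.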

The target in assay [2] is T2, Retinoic acid receptor beta (Homo sapiens, UniProt P10826).
T2 sequence (P10826 whole entry): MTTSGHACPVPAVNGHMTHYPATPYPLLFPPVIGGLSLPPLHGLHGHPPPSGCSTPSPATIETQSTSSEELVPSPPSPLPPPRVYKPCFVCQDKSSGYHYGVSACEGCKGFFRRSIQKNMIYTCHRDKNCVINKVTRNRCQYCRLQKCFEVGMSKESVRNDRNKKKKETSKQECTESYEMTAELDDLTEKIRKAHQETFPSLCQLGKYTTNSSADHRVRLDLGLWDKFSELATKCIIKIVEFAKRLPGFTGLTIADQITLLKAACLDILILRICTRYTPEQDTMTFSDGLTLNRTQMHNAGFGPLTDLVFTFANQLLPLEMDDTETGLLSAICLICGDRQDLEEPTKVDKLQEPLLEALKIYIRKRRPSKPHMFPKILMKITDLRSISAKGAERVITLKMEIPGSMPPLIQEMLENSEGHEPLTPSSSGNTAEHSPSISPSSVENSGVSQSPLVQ
Nature of the assay: Transcriptional activation of Retinoic acid receptor RAR beta. Further details: species or system Cercopithecidae; call rule not given here. An outline of the steps:
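CV-1 cells transiently cotransfected with the receptor construct and a reporter gene, with induced transcription measured. Activity is normalized to all-trans RA. EC50 is the concentration giving 50% of maximal observed response, from a single experiment in triplicate.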

As for `Cc1cc2c(cc1Sc1ccc(C(=O)O)cn1)C(C)(C)CCC2(C)C`, the Kd entry in assay [1] is recorded as “Not Active”.
What is called EC50 is the concentration giving half of the maximal effect. As for `CC1(C)CCC(C)(C)c2cc(Sc3ccc(C(=O)O)cc3)ccc21`, the EC50 in assay [2] is 570 nM.
